pPAFAH FP inh – pPAFAH (human) enzyme inhibition; Q13093; recombinant pPAFAH, FP-rhodamine probe fluorescence polarization; inhibition, % at 3.39 µM; actives 1.5% (n = 330,000); AID 463082;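 active = inhibition above the mean inhibition across the screen plus 3 SD, cut at about 25% in these data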;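 also: inhibitors block binding of the rhodamine activity-based probe so polarization drops; 0% = enzyme with DMSO and 100% = wells lacking pPAFAH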
Target sequence (Q13093 whole entry, looked up): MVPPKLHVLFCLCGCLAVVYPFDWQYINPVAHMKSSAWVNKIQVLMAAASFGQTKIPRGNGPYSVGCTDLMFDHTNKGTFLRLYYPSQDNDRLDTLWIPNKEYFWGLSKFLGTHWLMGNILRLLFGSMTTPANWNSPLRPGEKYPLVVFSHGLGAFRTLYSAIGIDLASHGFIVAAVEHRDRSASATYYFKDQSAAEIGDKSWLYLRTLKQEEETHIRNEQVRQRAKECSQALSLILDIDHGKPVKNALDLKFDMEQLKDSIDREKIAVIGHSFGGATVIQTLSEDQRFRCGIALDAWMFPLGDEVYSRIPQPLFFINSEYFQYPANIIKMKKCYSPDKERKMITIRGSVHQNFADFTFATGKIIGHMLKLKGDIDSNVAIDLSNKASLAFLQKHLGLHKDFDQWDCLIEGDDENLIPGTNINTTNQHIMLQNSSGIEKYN
mABHD4 FP – inhibits mouse alpha/beta hydrolase domain 4. Q8VD66. purified mABHD4, FP-Rh probe fluorescence polarization. inhibition, % at 8.92 µM. actives 0.54% (n = 370,000);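 active = inhibition exceeding the mean over every tested compound plus 3 SD, cut at about 30% in these data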;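 also: 0% = plate median of compound wells and 100% = S159A mutant with DMSO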
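system = mouse ABHD4 enzyme, wild type | medium = HEPES pH 7.0, NaCl, Pluronic buffer | also added = FP-Rh probe | incubation = Enzyme–compound pre-incubation 45 min, then probe 60 min, both 25 °C | technique = fluorescence polarization, excitation 525 nm, emission 598 nm, BODIPY TMR filters | controls = S159A mutant high control, sample median low control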
HTRA1 inhibitor – inhibitors of human serine peptidase HTRA1; actives 0.5% (n = 340,000); Q92743; inhibition, % at 5.96 µM; recombinant HTRA1, FP-rhodamine activity-based probe, fluorescence polarization; AID 504803; in the data active = inhibition above about 36%;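 also: 0% = enzyme with DMSO and 100% = wells lacking enzyme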
SIAE primary – inhibitors of human sialic acid acetylesterase SIAE; Q9HAT2; SIAE FP-Rh probe binding, fluorescence polarization; inhibition, % at 9.66 µM; actives 0.69% (n = 370,000); AID 1053197;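 active = inhibition above a cutoff: mean of compounds within the control limits plus 3 SD of those, cut at about 17% in these data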;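 also: 0% = plate median of compound wells and 100% = probe without SIAE protein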
TCR-CD3 inh – human TCR-CD3 binding inhibition | TAMRA-labeled TCR probe fluorescence, biochemical | inhibition, % at 9.4 µM | actives 0.37% (n = 360,000) | AID 651800;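 also: recombinant mutant TCR 2C K166C tagged with TAMRA read by polarization; 0% = receptor in buffer alone and 100% = receptor with positive control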
HTRA1 inh conf – confirmation of human HTRA1 inhibitors; actives 66% (n = 1,600); recombinant HTRA1, FP-rhodamine activity-based probe, fluorescence polarization; shares compounds with HTRA1 inhibitor; inhibition, % at 5.96 µM;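 active = mean inhibition over three repeats above a set limit taken from the earlier primary screen, cut at about 37% in these data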;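 also: 0% = HTRA1 with DMSO and 100% = wells lacking HTRA1; inhibitors block probe binding so polarization drops and inhibition rises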
BSA probe FL – BSA probe counter-screen for TCR-CD3 inhibitors. inhibition, % at 9.4 µM. shares compounds with TCR-CD3 inh. actives 10% (n = 1,200). TAMRA-labeled BSA probe fluorescence counterscreen; in the data active = inhibition above about 23%;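 also: 0% = buffer low control and 100% = reference high control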
TCR-CD3 conf – TCR-CD3 interaction inhibition, confirmation. TAMRA-labeled TCR probe fluorescence binding assay. inhibition, % at 9.4 µM. shares compounds with TCR-CD3 inh. actives 48% (n = 1,200)
mABHD4 conf – confirmation of mouse ABHD4 inhibitors. shares compounds with mABHD4 FP. purified mABHD4, FP-Rh probe fluorescence polarization. inhibition, % at 8.92 µM. actives 55% (n = 1,800). AID 720658;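 active = mean inhibition across replicates above the hit cutoff set in the primary screen, cut at about 30% in these data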;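 also: 0% = wild-type ABHD4 with DMSO and 100% = catalytically dead S159A mutant with DMSO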
SIAE confirm – confirmation of human SIAE inhibitors | shares compounds with SIAE primary | inhibition, % at 9.66 µM | actives 13% (n = 2,300) | SIAE FP-Rh activity-based probe, fluorescence polarization | AID 1117263;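 active = mean inhibition of the replicates above the hit cutoff set in the primary screen, cut at about 17% in these data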;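 also: 0% = SIAE with DMSO and probe and 100% = probe without SIAE; inhibitors lower polarization as more probe stays unbound to SIAE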
Active calls of the source: *; . = not tested or not shown; + = active, no number. Only some compounds are listed: those with a hit (about 2.3% of all), similar ones and a draw of the others. Rule as the data show it, unless noted: active = inhibition above about 19%; inactive = the rest.

SMILES	pPAFAH FP inh	mABHD4 FP	HTRA1 inhibitor	SIAE primary	TCR-CD3 inh	HTRA1 inh conf	mABHD4 conf	SIAE confirm	others
Nc1cccc2c(O)cccc12	10	42*	40*	11	-10	12	51*	.
O=C(CSc1nnnn1-c1ccc(F)cc1)c1ccc(O)c(O)c1	31*	30*	41*	5	6	53*	15	.
COc1ccc(CCNC(=O)CSc2nnc(CNc3ccc(Cl)cc3)o2)cc1OC	-5	0	-2	-5	8	.	.	.
Oc1ccc(NCc2ccc(OCc3ccccc3)cc2)cc1	.	53*	47*	29*	30*	6	19	13
Cc1ccc(-c2noc(CSc3nnc(CCc4ccccc4)n3-c3ccccc3)n2)cc1	8	-11	-51	-2	0	.	.	.
COc1ccccc1N1C(=O)CC(Nc2ccc(N3CCOCC3)cc2)C1=O (stereo not drawn)	8	46*	44*	14	-4	8	7	.
Cn1c(=O)c(NCCc2ccccc2)c2c3c(cccc31)C(=O)c1ccccc1-2	142*	198*	146*	170*	+	149*	+	160*	BSA probe FL=+;TCR-CD3 conf=+
CCOc1ccccc1CNc1ccc(O)cc1	.	57*	61*	34*	21*	24	.	6	BSA probe FL=6;TCR-CD3 conf=6
CCOC(=O)N1CCc2c(sc(NC(C)=O)c2C(N)=O)C1	-6	0	8	-3	4	.	.	.
O=[N+]([O-])c1ccc(N/N=C/c2ccc(O)c(O)c2O)c(S(=O)(=O)N2CCOCC2)c1	.	37*	74*	28*	11	74*	58*	-3
CCCCn1c(N)c(N(CCOC)C(=O)C2CCN(C(=O)c3ccc(Cl)cc3)CC2)c(=O)[nH]c1=O	-4	1	-2	-4	-3	.	.	.
CCCCCCN1CCS(=O)(=O)N(Cc2ccc(Cl)cc2)C(C(=O)OC)C1 (stereo not drawn)	.	-2	.	4	.	.	.	.
COc1ccc(CNC(=O)C(OC(=O)c2nsc(Cl)c2Cl)C(C)C)cc1 (stereo not drawn)	24	-6	-2	-3	-1	.	.	.
COc1ccc(C(=O)CSc2nnc(-c3ccco3)c(-c3ccco3)n2)cc1	.	19	37*	19*	16	-4	.	7
Cc1cc(C)cc([C@H]2C[C@]34CN(Cc5ccccc5)S(=O)(=O)[C@H]3C[C@H]2O4)c1	.	-10	.	-3	-4	.	.	.
COc1cc(/C=C/c2ccc3c(Br)cc(Br)c(O)c3n2)ccc1O	34*	0	44*	28*	0	31	.	-5
O=C(OCC#CCSc1nnc(-c2ccc3ccccc3c2)o1)c1cccs1	.	-7	.	-4	.	.	.	.
Cc1ccc(C(=O)N/N=C/c2c(O)ccc3ccccc23)cn1	31*	17	62*	21*	15	49*	.	3
Cn1cc(C(=O)N/N=C/c2c(O)ccc3ccccc23)ccc1=O	19	31*	62*	30*	38*	42*	30*	9	BSA probe FL=-22;TCR-CD3 conf=24*
COc1ccccc1Nc1ccc(C(=O)O)cc1[N+](=O)[O-]	2	10	6	10	0	.	.	.
Cc1ccc(NC(=O)OC[C@@H]2CSCCS(=O)(=O)N2)cc1	.	7	.	0	-11	.	.	.
CC(=O)NC(c1ccc(Cl)cc1)c1ccc2cccnc2c1O (stereo not drawn)	.	13	46*	17*	-2	79*	.	10
COc1ccc(C(=O)Nc2ccccc2C(=O)Nc2ccccc2C(=O)O)cc1	-16	-27	-96	-51	-4	.	.	.
CCC(=O)NC(c1ccc(Cl)cc1Cl)c1ccc2cccnc2c1O (stereo not drawn)	27*	19	74*	19*	3	73*	.	15
O=S(=O)(O)c1cc(O)c(N=Nc2ccc(O)cc2O)c2ccccc12	.	-36	78*	11	150*	54*	.	.	BSA probe FL=171*;TCR-CD3 conf=130*
SMILES	pPAFAH FP inh	mABHD4 FP	HTRA1 inhibitor	SIAE primary	TCR-CD3 inh	HTRA1 inh conf	mABHD4 conf	SIAE confirm	others
Cc1ccc(C=C2C(=O)c3ccccc3C2=O)o1	9	10	2	-18	-14	.	.	.
Cc1cc(C)n2nc(SCc3ncc(-c4ccccc4)o3)nc2n1	4	0	-4	-3	1	.	.	.
COc1ccc(-c2cc(=O)c3cccc(CC(=O)O)c3o2)cc1	.	4	.	-2	10	.	.	.
NNc1ccc([N+](=O)[O-])c2[nH][nH]c(=O)c12	.	54*	52*	5	50*	49*	.	.	BSA probe FL=-18;TCR-CD3 conf=106*
Fc1cccc(NC(=S)NNc2c3ccccc3nc3ccccc23)c1	.	28	36*	39*	-9	29	.	9
O=C(NCc1ccc(C(=O)N2CCCN(Cc3ccccc3)CC2)cc1)c1cccc(Br)c1	.	2	.	-2	.	.	.	.
O=C1C(Nc2ccc(O)cc2)=C/C(=N/S(=O)(=O)c2cccs2)c2ccccc21	.	73*	64*	21*	-6	74*	81*	5
COc1ccccc1Nc1ccc2c(O)cc(S(=O)(=O)O)cc2c1	.	86*	69*	28*	40*	53*	.	53*
Oc1ccc(CCNc2c3ccccc3nc3ccccc23)cc1O	18	23	62*	19*	21*	84*	.	29*
O=C(NCC(c1ccco1)N1CCc2ccccc21)c1ccc([N+](=O)[O-])cc1 (stereo not drawn)	5	9	3	8	5	.	.	.
O=S(=O)(c1ccccc1Br)N(Cc1cn(CC2CCCCC2)nn1)C1CC1	.	10	.	-2	.	.	.	.
O=C(Nc1ncccc1O)c1cccc(S(=O)(=O)NCc2ccccc2)c1	5	-1	-2	0	0	.	.	.
CC(C)c1ccc(CNc2ccc(N3CCOCC3)cc2)cc1	20	30*	57*	15	2	6	16	.
COc1ccc2c(c1)CN1C(=O)N(CCc3ccccc3)S(=O)(=O)CC21 (stereo not drawn)	.	-4	.	-7	.	.	.	.
CC(=O)Nc1ccc(S(=O)(=O)NC2=C(N3CCN(c4ccc(F)cc4)CC3)C(=O)c3ccccc3C2=O)cc1	7	22	55*	25*	0	71*	.	24*
